Source: ChEMBL document CHEMBL2440047, “Design, synthesis, and structure-activity relationships of azolylmethylpyrroloquinolines as nonsteroidal aromatase inhibitors” (J Med Chem, 2013)
Calls of active or inactive are those of the source. The rule behind the calls is not given here.

Key:
[1] = Growth inhibition of non-estrogen-sensitive human SEM cells after 72 hrs by MTT assay; assay type: functional
How it was run: (§1)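 Cells were seeded at 8x10^3 per well and left 18 h at 37 °C, 5% CO2, then exposed 72 h to compound at several concentrations from 10 mM DMSO stocks (final DMSO ≤0.25%). Jurkat, RS4;11 and SEM were grown in RPMI-1640; H295R in DMEM-F12 with 2% FBS plus insulin-transferrin-selenium. Viability read by MTT.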

Aromatase [2] = biological target: T1, Aromatase (Homo sapiens, UniProt P11511); assay: Inhibition of aromatase (unknown origin) using 7-methoxy-4-trifluoromethylcoumarin as substrate after 30 mins by fluorimetric analysis
T1 sequence (P11511 whole entry): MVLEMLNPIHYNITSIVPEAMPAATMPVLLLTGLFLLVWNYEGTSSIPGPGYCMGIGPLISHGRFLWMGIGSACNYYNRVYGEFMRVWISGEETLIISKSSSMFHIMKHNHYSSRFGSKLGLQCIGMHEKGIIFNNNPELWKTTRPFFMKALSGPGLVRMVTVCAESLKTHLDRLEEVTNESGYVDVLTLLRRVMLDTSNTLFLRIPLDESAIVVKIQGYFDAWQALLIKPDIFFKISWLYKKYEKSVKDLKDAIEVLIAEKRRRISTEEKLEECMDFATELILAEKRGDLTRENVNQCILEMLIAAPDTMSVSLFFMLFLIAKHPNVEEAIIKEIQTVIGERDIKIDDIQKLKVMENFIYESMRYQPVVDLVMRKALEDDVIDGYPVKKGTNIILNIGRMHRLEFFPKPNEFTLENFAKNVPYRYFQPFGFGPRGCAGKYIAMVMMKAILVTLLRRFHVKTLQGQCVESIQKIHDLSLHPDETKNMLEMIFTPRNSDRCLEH
How it was run: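 Recombinant CYP19 from a high-throughput screening kit, with 7-methoxy-4-trifluoromethylcoumarin as substrate. Enzyme/substrate mix was then added for 30 min at 37 °C before stop reagent. Fluorescence read at λex 410 / λem 530 nm. IC50 given as mean ± SEM of three independent experiments run in duplicate.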

Aromatase [3] = biological target: T1, Aromatase; assay: Inhibition of aromatase in human H295R cells using [1beta-3H(N)]-androst-4-ene-3,17-dione as substrate at 10 uM after 24 hrs by tritiated water release assay
Aromatase [4] = biological target: T1, Aromatase; assay: Inhibition of CYP19 in human H295R cells using [1beta-3H(N)]-androst-4-ene-3,17-dione at 10 uM after 24 hrs by tritiated water release assay; assay type: cell-based
How it was run: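 Cells were then incubated 2 h with 0.5 µM [1β-3H(N)]-androst-4-ene-3,17-dione. Read-out is tritiated water release, expressed as % of untreated cells. Means ± SEM of two independent experiments, each in triplicate.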

MCF7 [5] = assay: Growth inhibition of estrogen-sensitive human MCF7 cells after 72 hrs by MTT assay; assay type: functional; conditions: MCF7, 72 h; how it was run: as §1
HT-29 = assay: Growth inhibition of non-estrogen-sensitive human HT-29 cells after 72 hrs by MTT assay; assay type: functional; conditions: HT-29, 72 h; how it was run: as §1
IGROV-1 = assay: Growth inhibition of estrogen-sensitive human IGROV1 cells after 72 hrs by MTT assay; assay type: functional; conditions: IGROV-1, 72 h; how it was run: as §1
Aromatase [6] = biological target: T1, Aromatase; assay: Inhibition of aromatase (unknown origin) using 7-methoxy-4-trifluoromethylcoumarin as substrate at 10 uM after 30 mins by fluorimetric analysis; conditions: 0.5 h
[7] = biological target: T2, Steroid 17-alpha-hydroxylase/17,20 lyase (Homo sapiens, UniProt P05093); assay: Inhibition of human CYP17 expressed in Escherichia coli using progesterone as substrate NADPH as cofactor
T2 sequence (P05093 whole entry): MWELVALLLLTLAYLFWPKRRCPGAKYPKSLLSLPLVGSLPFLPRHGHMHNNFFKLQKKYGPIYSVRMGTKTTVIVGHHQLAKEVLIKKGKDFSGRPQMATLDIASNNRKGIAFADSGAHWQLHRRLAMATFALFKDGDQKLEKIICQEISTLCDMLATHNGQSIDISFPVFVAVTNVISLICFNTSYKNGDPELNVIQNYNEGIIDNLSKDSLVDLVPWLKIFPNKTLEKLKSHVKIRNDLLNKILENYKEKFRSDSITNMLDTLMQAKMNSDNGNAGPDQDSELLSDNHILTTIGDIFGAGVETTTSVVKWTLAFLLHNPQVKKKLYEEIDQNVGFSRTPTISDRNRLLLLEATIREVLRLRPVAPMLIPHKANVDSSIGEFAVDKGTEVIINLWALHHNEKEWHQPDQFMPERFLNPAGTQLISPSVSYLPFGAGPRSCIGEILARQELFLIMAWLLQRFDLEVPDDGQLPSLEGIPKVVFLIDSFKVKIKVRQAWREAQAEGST
How it was run: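 Cell-free assay using the 50000g sediment of E. coli coexpressing human CYP17 and cytochrome P450 reductase, with progesterone substrate and NADPH cofactor. IC50 given as mean ± SEM of three independent experiments run in duplicate.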

[8] = Growth inhibition of non-estrogen-sensitive human RS4:11 cells after 72 hrs by MTT assay; assay type: functional; conditions: RS4-11, 72 h; how it was run: as §1
Aromatase [9] = biological target: T1, Aromatase; assay: Activation of aromatase in human H295R cells using [1beta-3H(N)]-androst-4-ene-3,17-dione as substrate at 0.1 uM after 24 hrs by tritiated water release assay
[10] = biological target: T3, Cytochrome P450 11B1, mitochondrial (Homo sapiens, UniProt P15538); assay: Inhibition of human CYP11B1 using [1,2-3H]-11-deoxycorticosterone as substrate
T3 sequence (P15538 whole entry): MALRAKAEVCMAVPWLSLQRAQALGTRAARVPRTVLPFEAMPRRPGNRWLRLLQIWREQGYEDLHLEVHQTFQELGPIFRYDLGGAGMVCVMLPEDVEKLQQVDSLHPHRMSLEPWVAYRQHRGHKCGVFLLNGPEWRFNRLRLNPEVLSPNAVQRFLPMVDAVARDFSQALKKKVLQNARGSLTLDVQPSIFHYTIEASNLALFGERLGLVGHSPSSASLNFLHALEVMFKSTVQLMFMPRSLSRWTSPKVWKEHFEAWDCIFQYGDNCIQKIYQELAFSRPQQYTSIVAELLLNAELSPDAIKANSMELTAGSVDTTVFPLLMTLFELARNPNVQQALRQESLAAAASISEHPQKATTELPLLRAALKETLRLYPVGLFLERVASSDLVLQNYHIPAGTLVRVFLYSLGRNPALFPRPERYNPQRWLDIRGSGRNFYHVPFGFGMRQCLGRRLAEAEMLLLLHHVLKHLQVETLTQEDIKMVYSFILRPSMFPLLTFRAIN
How it was run: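 Hamster fibroblast V79MZh cells expressing human CYP11B1 were incubated with [1,2-3H]-11-deoxycorticosterone substrate and inhibitor at several concentrations. IC50 given as mean ± SEM of three independent experiments run in duplicate.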

OVCAR-3 = assay: Growth inhibition of estrogen-sensitive human OVCAR3 cells after 72 hrs by MTT assay; assay type: functional; conditions: OVCAR-3, 72 h; how it was run: as §1
Jurkat = assay: Growth inhibition of non-estrogen-sensitive human Jurkat cells after 72 hrs by MTT assay; assay type: functional; how it was run: as §1
HeLa [11] = assay: Growth inhibition of non-estrogen-sensitive human HeLa cells after 72 hrs by MTT assay; assay type: functional; how it was run: as §1
NCI-H295R = assay: Growth inhibition of estrogen-sensitive human NCI-H295R cells after 72 hrs by MTT assay; assay type: functional; how it was run: as §1
Aromatase [12] = biological target: T1, Aromatase; assay: Inhibition of aromatase in human H295R cells using [1beta-3H(N)]-androst-4-ene-3,17-dione as substrate assessed as residual activity at 1 uM after 24 hrs by tritiated water release assay
HeLa [13] = assay: Cell cycle arrest in non-estrogen-sensitive human HeLa cells at 6 to 50 uM after 24 hrs using propidium iodide staining by flow cytometry; assay type: functional, cell-based
MCF7 [14] = assay: Cell cycle arrest in estrogen-sensitive human MCF7 cells assessed as increase of accumulation at G1 phase after 24 hrs using propidium iodide staining by flow cytometry; assay type: functional, cell-based
MCF7 [15] = assay: Cell cycle arrest in estrogen-sensitive human MCF7 cells assessed as decrease of accumulation at S phase at 6 to 50 uM after 24 hrs using propidium iodide staining by flow cytometry; assay type: functional, cell-based
MCF7 [16] = assay: Cell cycle arrest in estrogen-sensitive human MCF7 cells assessed as decrease of accumulation at G1 and S phase at 6 to 50 uM after 24 hrs using propidium iodide staining by flow cytometry; assay type: functional, cell-based
HeLa [17] = assay: Cell cycle arrest in non-estrogen-sensitive human HeLa cells assessed as increase of accumulation at G2/M phase at 6 to 50 uM after 24 hrs using propidium iodide staining by flow cytometry; assay type: functional, cell-based
Aromatase [18] = biological target: T1, Aromatase; assay: Inhibition of aromatase in human H295R cells using [1beta-3H(N)]-androst-4-ene-3,17-dione as substrate assessed as residual activity at 10 uM after 24 hrs by tritiated water release assay
MCF7 [19] = assay: Cell cycle arrest in estrogen-sensitive human MCF7 cells assessed as increase of accumulation at G2/M phase at 6 to 50 uM after 24 hrs using propidium iodide staining by flow cytometry; assay type: functional, cell-based
HeLa [20] = assay: Cell cycle arrest in non-estrogen-sensitive human HeLa cells assessed as decrease of accumulation at G1 and S phase at 6 to 50 uM after 24 hrs using propidium iodide staining by flow cytometry; assay type: functional, cell-based

Compound	GI50 [1] [µM]	IC50 (Aromatase [2]) [µM]	inhibition (INH) (Aromatase [4])	GI50 (MCF7 [5]) [µM]	GI50 (HT-29) [µM]	GI50 (IGROV-1) [µM]	GI50 [8] [µM]	GI50 (OVCAR-3) [µM]	GI50 (Jurkat) [µM]	GI50 (HeLa [11]) [µM]	GI50 (NCI-H295R) [µM]	other results
CCn1ccc2c3c(CO)cc(-c4ccccc4)nc3ccc21	13.4	> 10	–	–	–	–	–	–	–	–	–	inhibition at 10 µM (Aromatase [3]): 90%
CCOC(=O)c1cc(-c2ccccc2)nc2c1ccc1c2ccn1CC	13	> 10	Not Active	18.5	4.3	–	–	–	–	–	–	–
CCOC(=O)c1cc(-c2ccccc2)nc2ccc3c(ccn3CC)c12	–	> 10	Not Active	–	–	–	–	–	–	–	–	–
Cc1cc(CO)c2ccc3[nH]ccc3c2n1	16.2	4.15	Not Active	5.7	–	–	–	–	–	–	–	–
CCn1ccc2c3nc(-c4ccccc4)cc(Cn4ccnc4)c3ccc21	31.2	0.0053	–	3.8	6.5	18.9	19.2	17.5	16.7	19.5	19	inhibition (INH) (Aromatase [6]): Active; IC50 [7]: 0.48 µM; Activity (Aromatase [9]): Active; IC50 [10]: 0.25 µM
COc1ccc(-c2cc(C(=O)O)c3ccc4[nH]ccc4c3n2)cc1	–	> 10	Not Active	–	–	–	–	–	–	–	–	activity at 1 µM (Aromatase [12]): 10.6%
CCOC(=O)c1cc(-c2ccccc2)nc2c1ccc1[nH]ccc12	–	> 10	Active	–	17.2	–	–	–	–	–	–	–
COc1cccc(-c2cc(=O)c3ccc4[nH]ccc4c3[nH]2)c1	35	0.59	–	0.81	17.7	0.92	25	0.39	21.2	38.4	0.7	–
CCn1ccc2c3c(C(=O)O)cc(-c4ccccc4)nc3ccc21	–	1.47	Not Active	–	–	–	–	–	–	–	–	–
CCOC(=O)c1cc(-c2ccc(OC)cc2)nc2c1ccc1[nH]ccc12	–	> 10	Active	–	1.9	–	–	–	–	–	–	–
CCOC(=O)c1cc(C)nc2c1ccc1[nH]ccc12	–	> 10	Not Active	–	–	–	–	–	–	–	–	–
c1ccc(-c2cc(Cn3ccnc3)c3ccc4[nH]ccc4c3n2)cc1	17	0.0114	Not Active	23.3	13.5	23.6	29.6	16.9	27	21.2	36.5	IC50 [7]: 0.919 µM; Activity (HeLa [13]): inactive; Activity (MCF7 [14]): Dose-dependent effect; Activity (MCF7 [15]): Active; Activity (Aromatase [9]): Active; IC50 [10]: 0.23 µM
COc1ccc(-c2cc(Cn3cncn3)c3ccc4[nH]ccc4c3n2)cc1	28.4	> 10	Not Active	> 100	> 100	82	43.8	50.6	39.5	> 100	> 100	IC50 [7]: > 5 µM; Activity (Aromatase [9]): Active; IC50 [10]: > 5 µM
Cc1cc(C(=O)O)c2ccc3[nH]ccc3c2n1	–	> 10	Not Active	–	–	–	–	–	–	–	–	Activity (Aromatase [9]): Active
COc1ccc(-c2cc(Cn3ccnc3)c3ccc4[nH]ccc4c3n2)cc1	25.5	0.454	Not Active	> 100	> 100	> 100	23.3	> 100	73.8	67.9	46.2	inhibition (INH) (Aromatase [6]): Not Active; IC50 [7]: 0.55 µM; IC50 [10]: 0.96 µM
CCn1ccc2c3nc(-c4ccccc4)cc(CO)c3ccc21	–	> 10	Not Active	–	–	–	–	–	–	–	–	–
OCc1cc(-c2ccccc2)nc2c1ccc1[nH]ccc12	–	2.11	–	–	–	–	–	–	–	–	–	inhibition at 10 µM (Aromatase [3]): 40%
CCn1ccc2c3c(Cn4cncn4)cc(-c4ccccc4)nc3ccc21	5.5	0.0133	–	23	29.5	54.3	2.7	13.6	65.8	59.8	75.3	IC50 [7]: > 5 µM; Activity (MCF7 [16]): Active; Activity (HeLa [17]): Active; activity at 10 µM (Aromatase [18]): 50.9%; IC50 [10]: 1.48 µM; Activity (MCF7 [19]): Active; Activity (HeLa [20]): Active
